Test results taken from ChEMBL document CHEMBL4689842, “EUbOPEN Chemogenomics Library wave 1” (2021).
Values joined by “and” are separate entries in the source; they are usually repeats but may differ in a detail not shown here. Equal values may be shown once.

Tested on: HEK-293T
Assay: Multiplex assay against HEK293T;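 as to Population Tubulin-Different-Phenotype (%): share of the cells with healthy nuclei that show this phenotype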
Format: toxicity, cell-based
Details: human
Procedure, shortened: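 Tubulin, mitochondrial-mass and membrane-permeability phenotypes are per cents of healthy-nucleus cells. Cells were gated by CellPathfinder machine learning into Hoechst high-intensity objects or normal cells, normal cells into healthy, pyknosed or fragmented nuclei, and pyknosed cells into mitotic or apoptotic. Before that, live cells stained at seeding with Hoechst33342, BioTracker Green Microtubule Cytoskeleton Dye, MitoTracker Red and Annexin V Alexa Fluor 680 were imaged on a CQ1 microscope at 37°C and 5% CO2 after compound addition.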

[1] = 12 h, 1 µM, compound concentration 1 uM, replicate 1
[2] = 12 h, 1 µM, compound concentration 1 uM, replicate 2
[3] = 12 h, 10 µM, compound concentration 10 uM, replicate 1
[4] = 12 h, 10 µM, compound concentration 10 uM, replicate 2
[5] = 24 h, 1 µM, compound concentration 1 uM, replicate 1
[6] = 24 h, 1 µM, compound concentration 1 uM, replicate 2
[7] = 24 h, 10 µM, compound concentration 10 uM, replicate 1
[8] = 24 h, 10 µM, compound concentration 10 uM, replicate 2
[9] = 48 h, 10 µM, compound concentration 10 uM, replicate 1
[10] = 48 h, 10 µM, compound concentration 10 uM, replicate 2

CN(C)CCOc1ccc(-c2nc(-c3ccncc3)c(-c3ccc4c(c3)CC/C4=N\O)[nH]2)cc1 [SB590885]
Population Apoptotic (%) [1]: 25% | Population Fragmented Nuclei (%) [1]: 15% | Population Healthy Nuclei (%) [1]: 65% | Population Hoechst High Intensity Objects (%) [1]: 22% | Population Membrane Permeable-Phenotype (%) [1]: 30% | Population Mitochondria Different-Phenotype (%) [1]: 8% | Population Mitotic Cells (%) [1]: 74% | Population Normal (%) [1]: 77% | Population Pyknosed Nuclei (%) [1]: 18% | Population Tubulin-Different-Phenotype (%) [1]: 44% | Total Cell Count [1]: 678 | Population Apoptotic (%) [2]: 17% | Population Fragmented Nuclei (%) [2]: 2% | Population Healthy Nuclei (%) [2]: 88% | Population Hoechst High Intensity Objects (%) [2]: 12% | Population Membrane Permeable-Phenotype (%) [2]: 12% | Population Mitochondria Different-Phenotype (%) [2]: 23% | Population Mitotic Cells (%) [2]: 82% | Population Normal (%) [2]: 87% | Population Pyknosed Nuclei (%) [2]: 8% | Population Tubulin-Different-Phenotype (%) [2]: 76% | Total Cell Count [2]: 1120 | Population Apoptotic (%) [3]: 28% | Population Fragmented Nuclei (%) [3]: 12% | Population Healthy Nuclei (%) [3]: 69% | Population Hoechst High Intensity Objects (%) [3]: 9% | Population Membrane Permeable-Phenotype (%) [3]: 4% | Population Mitochondria Different-Phenotype (%) [3]: 8% | Population Mitotic Cells (%) [3]: 71% | Population Normal (%) [3]: 90% | Population Pyknosed Nuclei (%) [3]: 18% | Population Tubulin-Different-Phenotype (%) [3]: 5% | Total Cell Count [3]: 676 | Population Apoptotic (%) [4]: 8% | Population Fragmented Nuclei (%) [4]: 7% | Population Healthy Nuclei (%) [4]: 87% | Population Hoechst High Intensity Objects (%) [4]: 1% | Population Membrane Permeable-Phenotype (%) [4]: 3% | Population Mitotic Cells (%) [4]: 91% | Population Normal (%) [4]: 98% | Population Pyknosed Nuclei (%) [4]: 4% | Population Tubulin-Different-Phenotype (%) [4]: 9% | Total Cell Count [4]: 1929 | Population Apoptotic (%) [5]: 24% | Population Fragmented Nuclei (%) [5]: 15% | Population Healthy Nuclei (%) [5]: 69% | Population Hoechst High Intensity Objects (%) [5]: 24% | Population Membrane Permeable-Phenotype (%) [5]: 23% | Population Mitochondria Different-Phenotype (%) [5]: 14% | Population Mitotic Cells (%) [5]: 75% | Population Normal (%) [5]: 75% | Population Pyknosed Nuclei (%) [5]: 15% | Population Tubulin-Different-Phenotype (%) [5]: 48% | Total Cell Count [5]: 670 | Population Apoptotic (%) [6]: 10% | Population Fragmented Nuclei (%) [6]: 6% | Population Healthy Nuclei (%) [6]: 86% | Population Hoechst High Intensity Objects (%) [6]: 18% | Population Membrane Permeable-Phenotype (%) [6]: 27% | Population Mitochondria Different-Phenotype (%) [6]: 7% | Population Mitotic Cells (%) [6]: 89% | Population Normal (%) [6]: 81% | Population Pyknosed Nuclei (%) [6]: 6% | Population Tubulin-Different-Phenotype (%) [6]: 65% | Total Cell Count [6]: 1437 | Population Apoptotic (%) [7]: 20% | Population Fragmented Nuclei (%) [7]: 9% | Population Healthy Nuclei (%) [7]: 85% | Population Hoechst High Intensity Objects (%) [7]: 5% | Population Membrane Permeable-Phenotype (%) [7]: 10% | Population Mitochondria Different-Phenotype (%) [7]: 5% | Population Mitotic Cells (%) [7]: 79% | Population Normal (%) [7]: 94% | Population Pyknosed Nuclei (%) [7]: 5% | Population Tubulin-Different-Phenotype (%) [7]: 8% | Total Cell Count [7]: 810 | Population Apoptotic (%) [8]: 1% | Population Fragmented Nuclei (%) [8]: 24% | Population Healthy Nuclei (%) [8]: 73% | Population Hoechst High Intensity Objects (%) [8]: 3% | Population Membrane Permeable-Phenotype (%) [8]: 7% | Population Mitochondria Different-Phenotype (%) [8]: 1% | Population Mitotic Cells (%) [8]: 98% | Population Normal (%) [8]: 96% | Population Pyknosed Nuclei (%) [8]: 2% | Population Tubulin-Different-Phenotype (%) [8]: 10% | Total Cell Count [8]: 3237

CC(C)Oc1ccc(C(=O)N[C@H](CNC(=O)CN(C)C)Cc2ccc(-c3cn4cccc([C@H](C)O)c4n3)cc2)cc1Cl [GSK-923295A]
Population Apoptotic (%) [1]: 15% | Population Fragmented Nuclei (%) [1]: 9% | Population Healthy Nuclei (%) [1]: 61% | Population Hoechst High Intensity Objects (%) [1]: 8% | Population Membrane Permeable-Phenotype (%) [1]: 6% | Population Mitochondria Different-Phenotype (%) [1]: 10% | Population Mitotic Cells (%) [1]: 84% | Population Normal (%) [1]: 91% | Population Pyknosed Nuclei (%) [1]: 28% | Population Tubulin-Different-Phenotype (%) [1]: 15% | Total Cell Count [1]: 623 | Population Apoptotic (%) [2]: 7% | Population Fragmented Nuclei (%) [2]: 6% | Population Healthy Nuclei (%) [2]: 69% | Population Hoechst High Intensity Objects (%) [2]: 2% | Population Membrane Permeable-Phenotype (%) [2]: 3% | Population Mitochondria Different-Phenotype (%) [2]: 12% | Population Mitotic Cells (%) [2]: 92% | Population Normal (%) [2]: 97% | Population Pyknosed Nuclei (%) [2]: 24% | Population Tubulin-Different-Phenotype (%) [2]: 25% | Total Cell Count [2]: 1239 | Population Apoptotic (%) [3]: 33% and 93% | Population Fragmented Nuclei (%) [3]: 22% and 19% | Population Healthy Nuclei (%) [3]: 37% and 22% | Population Hoechst High Intensity Objects (%) [3]: 20% and 23% | Population Normal (%) [3]: 79% and 76% | Population Pyknosed Nuclei (%) [3]: 39% and 58% | Population Tubulin-Different-Phenotype (%) [3]: 82% and 100% | Population Healthy Nuclei (%) [4]: 28% and 73% | Population Hoechst High Intensity Objects (%) [4]: 4% | Population Membrane Permeable-Phenotype (%) [4]: 13% and 21% | Population Mitochondria Different-Phenotype (%) [4]: 86% and 42% | Population Mitotic Cells (%) [4]: 32% and 82% | Population Normal (%) [4]: 95% | Population Pyknosed Nuclei (%) [4]: 62% and 24% | Population Tubulin-Different-Phenotype (%) [4]: 94% and 98% | Population Apoptotic (%) [5]: 10% | Population Fragmented Nuclei (%) [5]: 10% | Population Healthy Nuclei (%) [5]: 65% | Population Hoechst High Intensity Objects (%) [5]: 7% | Population Membrane Permeable-Phenotype (%) [5]: 6% | Population Mitochondria Different-Phenotype (%) [5]: 11% | Population Mitotic Cells (%) [5]: 90% | Population Normal (%) [5]: 92% | Population Pyknosed Nuclei (%) [5]: 24% | Population Tubulin-Different-Phenotype (%) [5]: 23% | Total Cell Count [5]: 668 | Population Apoptotic (%) [6]: 12% | Population Fragmented Nuclei (%) [6]: 13% | Population Healthy Nuclei (%) [6]: 77% | Population Hoechst High Intensity Objects (%) [6]: 4% | Population Membrane Permeable-Phenotype (%) [6]: 4% | Population Mitochondria Different-Phenotype (%) [6]: 8% | Population Mitotic Cells (%) [6]: 87% | Population Normal (%) [6]: 95% | Population Pyknosed Nuclei (%) [6]: 8% | Population Tubulin-Different-Phenotype (%) [6]: 28% | Total Cell Count [6]: 1632 | Population Apoptotic (%) [7]: 92% and 41% | Population Fragmented Nuclei (%) [7]: 19% | Population Healthy Nuclei (%) [7]: 33% and 54% | Population Hoechst High Intensity Objects (%) [7]: 22% and 18% | Population Membrane Permeable-Phenotype (%) [7]: 0% and 19% | Population Mitochondria Different-Phenotype (%) [7]: 100% and 41% | Population Normal (%) [7]: 77% and 81% | Population Pyknosed Nuclei (%) [7]: 47% and 26% | Population Tubulin-Different-Phenotype (%) [7]: 91% | Population Fragmented Nuclei (%) [8]: 8% and 4% | Population Healthy Nuclei (%) [8]: 39% and 72% | Population Hoechst High Intensity Objects (%) [8]: 4% and 7% | Population Mitochondria Different-Phenotype (%) [8]: 94% and 40% | Population Normal (%) [8]: 95% and 92% | Population Pyknosed Nuclei (%) [8]: 51% and 22% | Population Tubulin-Different-Phenotype (%) [8]: 96% and 98% | Population Apoptotic (%) [9]: 87% | Population Fragmented Nuclei (%) [9]: 23% | Population Healthy Nuclei (%) [9]: 46% | Population Hoechst High Intensity Objects (%) [9]: 30% | Population Membrane Permeable-Phenotype (%) [9]: 3% | Population Mitochondria Different-Phenotype (%) [9]: 100% | Population Mitotic Cells (%) [9]: 12% | Population Normal (%) [9]: 69% | Population Pyknosed Nuclei (%) [9]: 29% | Population Tubulin-Different-Phenotype (%) [9]: 88% | Total Cell Count [9]: 156 | Population Apoptotic (%) [10]: 75% | Population Fragmented Nuclei (%) [10]: 10% | Population Healthy Nuclei (%) [10]: 53% | Population Hoechst High Intensity Objects (%) [10]: 15% | Population Membrane Permeable-Phenotype (%) [10]: 9% | Population Mitochondria Different-Phenotype (%) [10]: 86% | Population Mitotic Cells (%) [10]: 24% | Population Normal (%) [10]: 84% | Population Pyknosed Nuclei (%) [10]: 35% | Population Tubulin-Different-Phenotype (%) [10]: 97% | Total Cell Count [10]: 164
